Results: ChEMBL document CHEMBL1124735, “Dehydrogenase binding by tiazofurin anabolites” (J Med Chem, 1990)

Compound: NC(=O)c1ccc[n+]([C@@H]2O[C@H](COP(=O)([O-])OP(=O)(O)OC[C@H]3O[C@@H](n4cnc5c(N)ncnc54)[C@H](O)[C@@H]3O)[C@@H](O)[C@H]2O)c1
Experiment: In vitro inhibitory activity against pig heart cytoplasmic malate dehydrogenase (MDH),
Procedure, shortened: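 Pig heart enzymes (cytoplasmic MDH or LDH, from ammonium sulfate suspension) assayed in 0.05 M Tris HCl pH 9.0, with NAD as substrate; rates from NADH appearance by A340 (ε 6.22 mM⁻¹cm⁻¹) or fluorescence calibrated against NADH standards. Run at least in duplicate; kinetic constants from Lineweaver-Burk plots by linear regression.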

B1: Malate dehydrogenase, cytoplasmic (Sus scrofa), P11708 (protein)
chain: MSEPIRVLVTGAAGQIAYSLLYSIGNGSVFGKDQPIILVLLDITPMMGVLDGVLMELQDCALPLLKDVIATDKEEIAFKDLDVAILVGSMPRRDGMERKDLLKANVKIFKCQGAALDKYAKKSVKVIVVGNPANTNCLTASKSAPSIPKENFSCLTRLDHNRAKAQIALKLGVTSDDVKNVIIWGNHSSTQYPDVNHAKVKLQAKEVGVYEAVKDDSWLKGEFITTVQQRGAAVIKARKLSSAMSAAKAICDHVRDIWFGTPEGEFVSMGIISDGNSYGVPDDLLYSFPVTIKDKTWKIVEGLPINDFSREKMDLTAKELAEEKETAFEFLSSA
- Km: 33.9 µM
